Data set [1] addresses T1, Keap1/Nrf2 (Homo sapiens) (UniProt Q16236+Q14145). The experiment in a line: Activation of Keap1/Nrf2 in human MCF7 cells assessed as Nrf2 stabilization incubated overnight by luciferase reporter gene based luminescence assay. The class given is cell-based. In outline:
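NRF2 luciferase reporter MCF7 stable cells in DMEM/10% FBS with G418, seeded 5 × 10^4 cells/well, overnight adherence; DMSO-dissolved compound 1.98–15.0 μM, overnight 37 °C/5% CO2. Lysed in passive lysis buffer, firefly luciferase substrate injected, luminescence read. Activation (%) = (treated − untreated)/untreated × 100, DMSO value subtracted; tBHQ and DMF positive controls; three technical replicates per biological replicate.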
In general terms: In a reporter assay the amount or activity of a reporter protein is the signal.

In data set [2] the test system is Mus musculus. In words: Antiinflammatory activity in hypersensitivity CD1 mouse ear edema model assessed as PMA-induced ear edema at 3 umol/ear applied topically pretreated for 10 mins followed by PMA application measured after 6 hrs (reference value: 32.5 +/- 7.5%). The format is functional.
In data set [3] the test system is Mus musculus. In words: Antiinflammatory activity in hypersensitivity CD1 mouse ear edema model assessed as PMA-induced ear edema at 1 umol/ear applied topically pretreated for 10 mins followed by PMA application measured after 6 hrs (reference value: 32.5 +/- 7.5%). The format is functional.
Data set [4] has as its system Mus musculus. The experiment in a line: Antiinflammatory activity in hypersensitivity CD1 mouse ear edema model assessed as PMA-induced ear edema at 0.3 umol/ear applied topically pretreated for 10 mins followed by PMA application measured after 6 hrs (reference value: 32.5 +/- 7.5%). The class given is functional.
Data set [5] relates to Mus musculus. The experiment in a line: Antiinflammatory activity in hypersensitivity CD1 mouse ear edema model assessed as PMA-induced ear edema at 0.1 umol/ear applied topically pretreated for 10 mins followed by PMA application measured after 6 hrs (reference value: 32.5 +/- 7.5%). The format is functional.
For data set [6], the target named is T2, Kelch-like ECH-associated protein 1/Nuclear factor erythroid 2-related factor 2 (Mus musculus) (UniProt Q60795+Q9Z2X8). In words: Activation of Keap1/Nrf2 in mouse LPS-induced RAW264.7 cells assessed as increase in Srxn1 expression level at 4 to 12 uM pretreated for 1 hr followed by LPS addition measured after 30 to 180 mins. The format is cell-based. In outline: (§1)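 RAW 264.7 macrophages (DMEM, 10% FBS) grown near confluent; compound (4 or 12 μM) or EtOH vehicle 1 h at 37 °C, then LPS (E. coli O26:B6, 0.5 μg/mL) for 30 or 180 min; triplicate wells. TRIzol total RNA, rRNA depletion, Illumina HiSeq2000 100 bp single-end reads; DESeq2 differential expression versus matched LPS-only control.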
T2 sequence (Q60795 whole entry, looked up): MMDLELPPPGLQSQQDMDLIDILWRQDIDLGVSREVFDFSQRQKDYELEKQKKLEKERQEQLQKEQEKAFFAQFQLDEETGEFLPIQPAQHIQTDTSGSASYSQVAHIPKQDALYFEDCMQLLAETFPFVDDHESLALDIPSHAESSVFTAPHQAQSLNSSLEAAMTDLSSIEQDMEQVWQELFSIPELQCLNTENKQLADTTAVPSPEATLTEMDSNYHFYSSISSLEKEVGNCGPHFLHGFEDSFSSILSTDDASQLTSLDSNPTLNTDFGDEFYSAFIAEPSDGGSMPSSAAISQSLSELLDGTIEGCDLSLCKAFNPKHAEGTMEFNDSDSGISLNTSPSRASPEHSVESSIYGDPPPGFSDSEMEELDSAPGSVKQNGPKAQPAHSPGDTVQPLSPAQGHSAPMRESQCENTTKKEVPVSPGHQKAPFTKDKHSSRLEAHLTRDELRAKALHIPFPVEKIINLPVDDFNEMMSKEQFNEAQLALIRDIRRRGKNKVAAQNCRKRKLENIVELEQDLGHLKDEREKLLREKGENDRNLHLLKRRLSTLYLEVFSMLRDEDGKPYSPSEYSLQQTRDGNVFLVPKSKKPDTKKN
T2 sequence (Q9Z2X8 whole entry, looked up): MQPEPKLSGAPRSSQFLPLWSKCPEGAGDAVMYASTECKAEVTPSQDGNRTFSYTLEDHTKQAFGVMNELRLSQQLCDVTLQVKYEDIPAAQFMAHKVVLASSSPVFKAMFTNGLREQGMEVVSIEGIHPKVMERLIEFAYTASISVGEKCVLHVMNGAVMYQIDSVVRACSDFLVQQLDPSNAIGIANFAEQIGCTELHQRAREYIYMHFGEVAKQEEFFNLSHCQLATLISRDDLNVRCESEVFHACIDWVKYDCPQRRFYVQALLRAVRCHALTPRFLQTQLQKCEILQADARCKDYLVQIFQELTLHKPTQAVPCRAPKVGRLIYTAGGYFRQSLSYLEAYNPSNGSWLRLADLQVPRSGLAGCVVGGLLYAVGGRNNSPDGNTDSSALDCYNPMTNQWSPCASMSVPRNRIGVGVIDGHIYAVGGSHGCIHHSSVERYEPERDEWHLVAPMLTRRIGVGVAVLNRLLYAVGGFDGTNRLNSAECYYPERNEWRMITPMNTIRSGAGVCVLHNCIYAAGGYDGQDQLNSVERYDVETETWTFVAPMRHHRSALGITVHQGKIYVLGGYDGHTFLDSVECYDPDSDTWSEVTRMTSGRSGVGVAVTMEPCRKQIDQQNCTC

Data set [7] concerns the target T2, Kelch-like ECH-associated protein 1/Nuclear factor erythroid 2-related factor 2 (Mus musculus). In words: Activation of Keap1/Nrf2 in mouse LPS-induced RAW264.7 cells assessed as increase in Hmox1 expression level at 12 uM pretreated for 1 hr followed by LPS addition measured after 30 to 180 mins. The class given is cell-based. In outline: as §1
The target is the same in data set [8]. The experiment in a line: Activation of Keap1/Nrf2 in mouse LPS-induced RAW264.7 cells assessed as downregulation of Socs3 expression level at 4 to 12 uM pretreated for 1 hr followed by LPS addition measured after 30 mins. The format is cell-based. In outline: as §1
The target is the same in data set [9]. In words: Activation of Keap1/Nrf2 in mouse LPS-induced RAW264.7 cells assessed as downregulation of Rasgef1 expression level at 4 to 12 uM pretreated for 1 hr followed by LPS addition measured after 30 mins. The class given is cell-based. In outline:
as §1

For data set [10] the target is unchanged. In words: Activation of Keap1/Nrf2 in mouse LPS-induced RAW264.7 cells assessed as increase in […] expression level at 4 to 12 uM pretreated for 1 hr followed by LPS addition measured after 30 to 180 mins. The format is cell-based. In outline:
as §1

For data set [11] the target is unchanged. The experiment in a line: Activation of Keap1/Nrf2 in mouse LPS-induced RAW264.7 cells assessed as increase in Prdx1 expression level at 4 to 12 uM pretreated for 1 hr followed by LPS addition measured after 30 to 180 mins. The format is cell-based. In outline:
as §1

For data set [12] the target is unchanged. The experiment in a line: Activation of Keap1/Nrf2 in mouse LPS-induced RAW264.7 cells assessed as increase in Sqstm1 expression level at 4 to 12 uM pretreated for 1 hr followed by LPS addition measured after 30 to 180 mins. The class given is cell-based. Put shortly: as §1
Data set [13] shares this target. In words: Activation of Keap1/Nrf2 in mouse LPS-induced RAW264.7 cells assessed as increase in Gclm expression level at 4 to 12 uM pretreated for 1 hr followed by LPS addition measured after 30 to 180 mins. The class given is cell-based. Put shortly:
as §1

The target is the same in data set [14]. In words: Activation of Keap1/Nrf2 in mouse LPS-induced RAW264.7 cells assessed as increase in Slc7a11 expression level at 4 to 12 uM pretreated for 1 hr followed by LPS addition measured after 30 to 180 mins. The format is cell-based. In outline: as §1
The target is the same in data set [15]. In words: Activation of Keap1/Nrf2 in mouse LPS-induced RAW264.7 cells assessed as increase in Akr1b8 expression level at 4 to 12 uM pretreated for 1 hr followed by LPS addition measured after 30 to 180 mins. The class given is cell-based. Put shortly: as §1
For data set [16] the target is unchanged. In words: Activation of Keap1/Nrf2 in mouse LPS-induced RAW264.7 cells assessed as change in Procr expression level at 4 to 12 uM pretreated for 1 hr followed by LPS addition measured after 30 to 180 mins. The format is cell-based. Put shortly:
as §1

Data set [17] shares this target. The experiment in a line: Activation of Keap1/Nrf2 in mouse LPS-induced RAW264.7 cells assessed as change in Fosl1 expression level at 4 to 12 uM pretreated for 1 hr followed by LPS addition measured after 30 to 180 mins. The class given is cell-based. In outline:
as §1

For data set [18] the target is unchanged. In words: Activation of Keap1/Nrf2 in mouse LPS-induced RAW264.7 cells assessed as change in Cd300lb expression level at 4 to 12 uM pretreated for 1 hr followed by LPS addition measured after 30 to 180 mins. The format is cell-based. Put shortly: as §1
The target is the same in data set [19]. In words: Activation of Keap1/Nrf2 in mouse LPS-induced RAW264.7 cells assessed as change in […] expression level at 4 to 12 uM pretreated for 1 hr followed by LPS addition measured after 30 to 180 mins. The class given is cell-based. Put shortly: as §1
The target is the same in data set [20]. In words: Activation of Keap1/Nrf2 in mouse LPS-induced RAW264.7 cells assessed as change in Ccl22 expression level at 4 to 12 uM pretreated for 1 hr followed by LPS addition measured after 30 to 180 mins. The class given is cell-based. Put shortly:
as §1

Data set [21] has the same target. The experiment in a line: Activation of Keap1/Nrf2 in mouse LPS-induced RAW264.7 cells assessed as change in IL-1alpha expression level at 4 to 12 uM pretreated for 1 hr followed by LPS addition measured after 30 to 180 mins. The class given is cell-based. Put shortly: as §1
The target is the same in data set [22]. In words: Activation of Keap1/Nrf2 in mouse LPS-induced RAW264.7 cells assessed as change in IFNb1 expression level at 4 to 12 uM pretreated for 1 hr followed by LPS addition measured after 30 to 180 mins. The format is cell-based. Put shortly:
as §1

For data set [23] the target is unchanged. The experiment in a line: Activation of Keap1/Nrf2 in mouse LPS-induced RAW264.7 cells assessed as change in Irf1 expression level at 4 to 12 uM pretreated for 1 hr followed by LPS addition measured after 30 to 180 mins. The class given is cell-based. In outline:
as §1

Data set [24] has the same target. In words: Activation of Keap1/Nrf2 in mouse LPS-induced RAW264.7 cells assessed as change in Fos expression level at 4 to 12 uM pretreated for 1 hr followed by LPS addition measured after 30 to 180 mins. The format is cell-based. Put shortly:
as §1

Data set [25] has the same target. In words: Activation of Keap1/Nrf2 in mouse LPS-induced RAW264.7 cells assessed as change in Nfkbia expression level at 4 to 12 uM pretreated for 1 hr followed by LPS addition measured after 30 to 180 mins. The class given is cell-based. In outline: as §1
For data set [26] the target is unchanged. In words: Activation of Keap1/Nrf2 in mouse LPS-induced RAW264.7 cells assessed as change in Cd83 expression level at 4 to 12 uM pretreated for 1 hr followed by LPS addition measured after 30 to 180 mins. The format is cell-based. Put shortly:
as §1

Data set [27] has the same target. The experiment in a line: Activation of Keap1/Nrf2 in mouse LPS-induced RAW264.7 cells assessed as change in TNF expression level at 4 to 12 uM pretreated for 1 hr followed by LPS addition measured after 30 to 180 mins. The format is cell-based. Put shortly:
as §1

For data set [28] the target is unchanged. The experiment in a line: Activation of Keap1/Nrf2 in mouse LPS-induced RAW264.7 cells assessed as change in IL-1beta expression level at 4 to 12 uM pretreated for 1 hr followed by LPS addition measured after 30 to 180 mins. The class given is cell-based. Put shortly: as §1
Data set [29] shares this target. The experiment in a line: Activation of Keap1/Nrf2 in mouse LPS-induced RAW264.7 cells assessed as change in Nfkbiz expression level at 4 to 12 uM pretreated for 1 hr followed by LPS addition measured after 30 to 180 mins. The format is cell-based. In outline: as §1
For data set [30] the target is unchanged. The experiment in a line: Activation of Keap1/Nrf2 in mouse LPS-induced RAW264.7 cells assessed as change in Ccrl2 expression level at 4 to 12 uM pretreated for 1 hr followed by LPS addition measured after 30 to 180 mins. The class given is cell-based. In outline: as §1
Data set [31] shares this target. In words: Activation of Keap1/Nrf2 in mouse LPS-induced RAW264.7 cells assessed as change in Tnfaip3 expression level at 4 to 12 uM pretreated for 1 hr followed by LPS addition measured after 30 to 180 mins. The format is cell-based. In outline:
as §1

For data set [32], the system named is MCF7. The experiment in a line: Cytotoxicity against human MCF7 cells assessed as decrease in cell viability at 15 uM by MTT assay. The following applies: mcf7, 15 µM. The format is cell-based. In outline: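 Nrf2-reporter MCF7 cells seeded and dosed as in the reporter assay (1.98–15.0 μM in DMSO, overnight at 37 °C). Cells washed, then 1 mg/mL MTT in serum-free DMEM for 25 min at 37 °C. Formazan dissolved in DMSO, absorbance read at 570 and 630 nm, background subtracted. Viability given as % of untreated control, mean ± standard error.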
(In general: Tetrazolium dyes change colour on reduction, which living cells bring about.)

Data set [33] has as its target T1, Keap1/Nrf2 (Homo sapiens). The experiment in a line: Activation of Keap1/Nrf2 in human MCF7 cells assessed as Nrf2 stabilization at 15 uM incubated overnight by luciferase reporter gene based luminescence assay. The class given is cell-based. In outline: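 MCF7 cells stably carrying an Nrf2-responsive firefly luciferase construct, grown with G418, seeded 5 × 10^4 cells/well and left overnight at 37 °C. Compound added in DMSO (tested range 1.98–15.0 μM), incubated overnight. Cells washed, lysed 15 min at room temperature, luminescence read after substrate injection. Activation = % RLU over untreated cells, DMSO value subtracted. Triplicate technical wells; positive controls tBHQ and DMF.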

Counter-ions that a name gives are not always drawn. Active and inactive are the calls of the source. The rule behind the calls is not given here.

T1 sequence (Q14145 whole entry, looked up): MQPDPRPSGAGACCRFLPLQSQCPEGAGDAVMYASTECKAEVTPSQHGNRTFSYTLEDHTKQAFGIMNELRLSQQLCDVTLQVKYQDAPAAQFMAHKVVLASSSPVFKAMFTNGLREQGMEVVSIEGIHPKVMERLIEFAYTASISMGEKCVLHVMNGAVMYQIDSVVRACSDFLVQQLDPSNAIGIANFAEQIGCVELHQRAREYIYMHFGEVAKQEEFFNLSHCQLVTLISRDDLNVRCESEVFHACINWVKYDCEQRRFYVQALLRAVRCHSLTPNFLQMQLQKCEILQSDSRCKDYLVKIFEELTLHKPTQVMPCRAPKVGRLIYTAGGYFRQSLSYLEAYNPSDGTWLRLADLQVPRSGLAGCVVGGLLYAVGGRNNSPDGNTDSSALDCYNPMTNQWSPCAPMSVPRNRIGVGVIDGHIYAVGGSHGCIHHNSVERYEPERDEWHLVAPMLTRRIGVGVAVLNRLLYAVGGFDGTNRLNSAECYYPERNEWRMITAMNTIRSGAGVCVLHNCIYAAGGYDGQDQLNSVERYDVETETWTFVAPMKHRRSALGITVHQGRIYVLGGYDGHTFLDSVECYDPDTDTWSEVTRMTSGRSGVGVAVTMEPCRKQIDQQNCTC
T1 sequence (Q16236 whole entry, looked up): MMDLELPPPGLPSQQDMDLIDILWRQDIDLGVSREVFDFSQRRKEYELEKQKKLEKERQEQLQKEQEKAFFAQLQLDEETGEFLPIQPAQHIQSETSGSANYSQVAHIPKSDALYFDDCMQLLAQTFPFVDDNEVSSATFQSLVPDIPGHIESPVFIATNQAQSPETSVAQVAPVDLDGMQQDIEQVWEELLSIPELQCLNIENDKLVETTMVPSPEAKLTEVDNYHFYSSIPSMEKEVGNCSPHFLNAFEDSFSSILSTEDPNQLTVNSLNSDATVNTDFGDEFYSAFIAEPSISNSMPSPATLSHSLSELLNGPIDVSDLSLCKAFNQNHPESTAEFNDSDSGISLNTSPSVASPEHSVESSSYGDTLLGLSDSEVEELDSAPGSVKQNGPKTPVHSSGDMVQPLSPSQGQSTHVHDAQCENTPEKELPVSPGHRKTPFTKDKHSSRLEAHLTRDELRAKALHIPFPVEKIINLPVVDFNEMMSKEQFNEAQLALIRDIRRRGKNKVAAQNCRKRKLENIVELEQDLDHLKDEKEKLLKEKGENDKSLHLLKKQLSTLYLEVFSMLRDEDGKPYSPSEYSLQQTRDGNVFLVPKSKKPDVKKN

On to `O=C(/C=C/CCl)O[C@@H]1COC(=O)C1`, for which the Activity entry in [1] is “Dose-dependent effect”; in [2], 51.4%; in data set [3], 27.6%; in [4], 10%; in data set [5] it was 17.1%; in data set [32], “Toxic”. Moreover, the outcome in data set [6], in data set [7], in data set [8], in data set [9], in [10] and in [11] was Active. For the same compound, the result in data set [12], in [13], in data set [14], in [15], in data set [16] and in [17] was Active. Moreover, the result in data set [18], in data set [19], in data set [20], in data set [21], in data set [22] and in data set [23] was Active. Also, the result in data set [24], in data set [25], in data set [26], in data set [27], in data set [28] and in data set [29] was Active. Further, the result in data set [30] and in data set [31] was Active.
On to `COC(=O)/C=C/C(=O)OC` [DIMETHYL FUMARATE], for which the result in data set [33] was Active. Also, the Activity entry in data set [32] is “Toxic”.
`CC(C)(C)c1cc(O)ccc1O` [E319]: in data set [33], the result was Active. Besides, in [32], the Activity entry is recorded as “Toxic”.
